# Measured values from different studies.
# Lines come from different studies, so protocols differ.
# Target: Serine/threonine-protein kinase Nek6 (NEK6, Homo sapiens, UniProt Q9HC98)
# Read-out: enzyme activity
# Action: inhibitor
Structure (SMILES),test,conditions,remaining activity [%]
Nc1nc(NC2CCCCC2)sc1C(=O)c1ccccc1,,10 µM,113
Cn1c(=O)n(-c2ccc(C(C)(C)C#N)cc2)c2c3cc(-c4cnc5ccccc5c4)ccc3ncc21,,10 µM,95
COc1cc(Cl)c(C(=O)N[C@@H](CN[C@H]2CC[C@@H](N)CC2)Cc2ccc(C#N)cc2)cc1-c1ccc(CN[C@H](C)c2ccc(C)cc2)o1,,1 µM,111
CCCOc1ccc(OC)c(F)c1C(=O)c1ccc(C(=O)N[C@@H]2CNC[C@H]2NC(=O)c2ccc3[nH]ncc3c2)cc1,,10 µM,96
CCN(CC)CCNC(=O)c1c(C)[nH]c(/C=C2\C(=O)Nc3ccc(F)cc32)c1C,,0.1 µM,99
CCN(CC)c1ccc(C2=NNC(=O)CC2C)cc1[N+](=O)[O-] (stereo not drawn),,10 µM,93
Oc1cccc(-c2nc(N3CCOCC3)c3oc4ncccc4c3n2)c1,,10 µM,87
CC(C)(C)c1nc2c(s1)c1nc(N)ncc1c1ccc(NS(=O)(=O)c3c(F)cccc3F)c(F)c12,radiometric,1 µM,96
COc1cc(Nc2cnc(C#N)c(O[C@H](C)CN(C)C)n2)ncc1-c1cnn(C)c1,radiometric,1 µM,97
Cc1[nH]c(/C=C2\C(=O)Nc3ccc(F)cc32)c(C)c1C(=O)N[C@H]1CCN(C(=O)N(C)C)C1,,1 µM,126
Nc1nc(Nc2ccccc2)sc1C(=O)c1c(F)cccc1F,,10 µM,97
Cc1sc(C(=O)NC2COC2)cc1-n1cc(NC(=O)Nc2c(F)cccc2Cl)cn1,,10 µM,92.7
